Laboratory results: ChEMBL document CHEMBL2321727, “The impact of introducing a histidine into an apolar cavity site on docking and ligand recognition” (J Med Chem, 2013)
pKd: −log10 of the molar value.

Columns and labels:
[1] = tested on: Endolysin (Enterobacteria phage T4), P00720 [L99A,M102H]; conditions: Tequatrovirus T4
[2] = tested on: Endolysin (Enterobacteria phage T4), P00720 [L99A,M102H]; conditions: Tequatrovirus T4; remark: listed apart in the source
[3] = tested on: Endolysin (Enterobacteria phage T4), P00720 [L99A,M102H]; conditions: Tequatrovirus T4; remark: listed apart in the source
[4] = tested on: Endolysin (Enterobacteria phage T4), P00720 [L99A,M102H]; assay: Binding affinity to Enterobacteria phage T4 lysozyme harboring L99A/M102H double mutant expressed in Escherichia coli BL21(DE3) assessed as change in melting temperature at 1 mM at pH 6.8 by circular dichroism analysis; conditions: Tequatrovirus T4
How it was run: (§1)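 CD thermal unfolding at pH 6.8 of Ni-NTA-purified T4 lysozyme L99A/M102H expressed from pET-28 in E. coli BL21(DE3). Ligand added from DMSO to 0.5 or 1 mM final, 0.1% DMSO final in all samples and controls. ΔCp set to 8.1 kJ mol⁻¹ K⁻¹. ΔTm ≥0.4 °C scored as binding. ΔGmelt = ΔTm × ΔH/Tm.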

[5] = tested on: Endolysin (Enterobacteria phage T4), P00720 [L99A,M102H]; assay: Binding affinity to Enterobacteria phage T4 lysozyme L99A/M102H double mutant expressed in Escherichia coli BL21(DE3) assessed as change in melting temperature at 0.5 mM at pH 6.8 by circular dichroism analysis; conditions: Tequatrovirus T4
How it was run: as §1

[6] = tested on: Endolysin (Enterobacteria phage T4), P00720 [L99A,M102H]; assay: Binding affinity to Enterobacteria phage T4 lysozyme L99A/M102H double mutant expressed in Escherichia coli BL21(DE3) assessed as change in melting temperature at 0.5 mM at pH 5.4 by circular dichroism analysis; conditions: Tequatrovirus T4
How it was run: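 T4 lysozyme L99A/M102H from pET-28 in E. coli BL21(DE3), purified on Ni-NTA, ≥95% pure. Thermal melts followed by CD at pH 5.4, at least in triplicate. Ligand added from DMSO to 0.5 mM final, 0.1% DMSO final, controls included. ΔCp set to 10.5 kJ mol⁻¹ K⁻¹. Binder cutoff is ΔTm ≥0.4 °C. ΔGmelt = ΔTm × ΔS, with ΔS = ΔH/Tm.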

Endolysin = Endolysin (Enterobacteria phage T4, UniProt P00720, L99A/M102H); set-up: species or system Tequatrovirus T4
[7] = tested on: Endolysin (Enterobacteria phage T4), P00720 [L99A,M102H]; conditions: Tequatrovirus T4; remark: listed apart in the source

| SMILES | ΔTm [1] [°C] | also measured |
| --- | --- | --- |
| OCc1cc(Cl)ccc1Cl | -0.1 |  |
| CCc1cc(O)ccc1Cl | -0.9 |  |
| OCCS |  | ΔTm [2]: 0 °C |
| O=C(O)C(F)(F)F |  | ΔTm [3]: -0.8 °C |
| C=CCc1ccccc1O [2-ALLYLPHENOL] |  | ΔTm [2]: 2.9 °C |
| FC(F)(F)c1c[nH]cn1 | 1 |  |
| OCc1ccc(Cl)c(Cl)c1 | 0.2 |  |
| Oc1cc(C(F)(F)F)ccn1 | 0.1 |  |
| N#Cc1cc(Br)ccc1O | 2.2 |  |
| O=[N+]([O-])c1ccc(O)cc1 | 5 | ΔTm [4]: 4.5 °C |
| C#Cc1ccccc1N |  | ΔTm [5]: 0.5 °C; ΔTm [6]: 0.5 °C |
| Clc1n[nH]c2ncccc12 |  | ΔTm [5]: 1 °C; ΔTm [6]: 0.1 °C |
| N#CNC#N | -0.6 |  |
| Cc1cc(C)[nH]n1 | -0.3 | ΔTm [4]: 1.4 °C |
| CSc1ccc(F)cc1 | 0.4 |  |
| Nc1cc(F)c(F)cc1Br | 0.2 | ΔTm [4]: 0.8 °C |
| Cc1cc(C)n(CO)n1 | -0.7 | ΔTm [4]: 0.3 °C |

| SMILES | ΔTm [1] [°C] | also measured |
| --- | --- | --- |
| OCCn1cccn1 | 0.3 |  |
| Cc1cc(C(F)(F)F)n[nH]1 | 1.9 |  |
| Nc1ncc(Cl)s1 | 1.1 |  |
| C=CSc1ccccc1 | 1 |  |
| Brc1c[nH]cn1 | 0.4 | pKd (Endolysin): 3.50 |
| c1ccncc1 |  | ΔTm [4]: 0.1 °C |
| Nc1ccc(F)cc1Cl | -0.3 | ΔTm [4]: 1.3 °C |
| N#Cc1ccc([N+](=O)[O-])s1 | 0.2 |  |
| O=Cc1cc(O)ccc1Br |  | ΔTm [6]: 0.9 °C |
| OCc1cccc(Br)c1 | -0.7 |  |
| c1ccc2oncc2c1 | 0.2 |  |
| C#CC(O)c1ccccc1 (configuration not stated) |  | ΔTm [3]: 2.2 °C |
| N#Cc1ccccc1O |  | ΔTm [7]: 0.6 °C |
| Nc1ccccc1 |  | ΔTm [5]: 0.5 °C; ΔTm [6]: 0.2 °C |
| CC(CO)c1ccccc1 (configuration not stated) | 0.1 |  |
| CC(=O)c1ccc(O)cc1 | 0.5 |  |
